Results as given in ChEMBL document CHEMBL3244286, “Inactivation of trypsin-like proteases by sulfonylation. Variation of positively charged group and inhibitor length” (J Med Chem, 1978).
pKi: −log10 of the molar value.

Target: Urokinase-type plasminogen activator (Homo sapiens) (UniProt P00749)
Assay: Inhibition of 51 X 10^-7 M human urokinase using Z-Lys-thiobenzyl ester as substrate assessed as second-order rate inactivation constant incubated up to 1 hr at pH 7.4
Conditions: not given

Kinact	Compound
1.53 M⁻¹ s⁻¹	N=C(N)SCc1ccc(S(=O)(=O)Oc2ccc([N+](=O)[O-])cc2)cc1

Target: not listed separately
Assay: Competitive inhibition of 6.4 X 10^-7 M bovine trypsin using Z-Lys-nitrophenyl ester as substrate incubated up to 1 hr at pH 6
Parameters: species or system Bos taurus
Conditions: not given
Summary of the method: (§1)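 Ki for competitive inhibition measured at pH 6 with Z-Lys-nitrophenyl ester as substrate. Enzyme concentrations were set by active-site titration with methylumbelliferyl p-guanidinobenzoate. Compounds were added from DMF stocks, with no more than 1% DMF in the reaction.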

pKi	Compound
3.41	N=C(N)SCc1ccc(CS(=O)(=O)Oc2ccc([N+](=O)[O-])cc2)cc1

Target: Prothrombin (Bos taurus, UniProt P00735)
Assay: Competitive inhibition of 16 X 10^-7 M bovine thrombin using Z-Lys-nitrophenyl ester as substrate incubated up to 1 hr at pH 6
Conditions: not given
Summary of the method: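 Ki for competitive inhibition was determined at pH 6 against Z-Lys-nitrophenyl ester hydrolysis, following previously published procedures. Active enzyme concentration was set by titration with methylumbelliferyl p-guanidinobenzoate. Inhibitors were added from DMF stock solutions, with DMF at no more than 1% of the reaction mixture.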

pKi	Compound
3.03	N=C(N)SCc1ccc(CS(=O)(=O)Oc2ccc([N+](=O)[O-])cc2)cc1

Target: Urokinase-type plasminogen activator (Homo sapiens) (UniProt P00749)
Assay: Inhibition of 2 X 10^-7 M human urokinase using Z-Lys-thiobenzyl ester as substrate assessed as second-order rate inactivation constant incubated up to 1 hr at pH 7.4
Conditions: in the assay text read “51 X 10^-7 M” for “2 X 10^-7 M”
Summary of the method: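 Purified urokinase incubated with inhibitor at room temperature in 0.1 M tris chloride, pH 7.4, with no more than 1% DMF. Residual activity in aliquots was read with Z-Lys-thiobenzyl ester. Enzyme was active-site titrated with methylumbelliferyl p-guanidinobenzoate. First-order k1 = 0.693/t1/2 (min), divided by inhibitor concentration to give the second-order rate. Incubations were not run past 1 h when loss was low.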

Kinact	Compound
0 M⁻¹ s⁻¹	O=[N+]([O-])c1ccc(OS(=O)(=O)Cc2cccc(-[n+]3ccccc3)c2)cc1
10 M⁻¹ s⁻¹	N=C(N)SCc1ccc(CS(=O)(=O)Oc2ccc([N+](=O)[O-])cc2)cc1

Target: Prothrombin (Bos taurus) (UniProt P00735)
Assay: Inhibition of 16 X 10^-7 M bovine thrombin using Z-Lys-nitrophenyl ester as substrate assessed as second-order rate inactivation constant incubated up to 1 hr at pH 7.4
Conditions: not given
Summary of the method: (§2)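 Enzyme and inhibitor incubated at room temperature in 0.1 M tris chloride, pH 7.4, with no more than 1% DMF from stocks. Aliquots were withdrawn and residual activity was assayed with Z-Lys-nitrophenyl ester. Protease concentration was set by methylumbelliferyl p-guanidinobenzoate titration. Decay was first order, k1 = 0.693/t1/2 (min), and the second-order constant is k1 divided by inhibitor concentration. Incubations with little loss of activity were stopped at 1 h.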

Compound	Kinact
O=[N+]([O-])c1ccc(OS(=O)(=O)Cc2cccc(-[n+]3ccccc3)c2)cc1	0 M⁻¹ s⁻¹
N=C(N)SCc1ccc(S(=O)(=O)Oc2ccc([N+](=O)[O-])cc2)cc1	9.67 M⁻¹ s⁻¹
O=[N+]([O-])c1ccc(OS(=O)(=O)c2ccc(C[n+]3ccccc3)cc2)cc1	0 M⁻¹ s⁻¹
N=C(N)SCc1ccc(CS(=O)(=O)Oc2cccc([N+](=O)[O-])c2)cc1	0 M⁻¹ s⁻¹
CNC(=N)SCc1ccc(S(=O)(=O)Oc2ccc([N+](=O)[O-])cc2)cc1	0 M⁻¹ s⁻¹

Next, values leading:

Kinact	Compound
0 M⁻¹ s⁻¹	N=C(N)SCc1ccc(CS(=O)(=O)Oc2ccc([N+](=O)[O-])cc2)cc1
0 M⁻¹ s⁻¹	C[S+](C)Cc1ccc(S(=O)(=O)Oc2ccc([N+](=O)[O-])cc2)cc1
0 M⁻¹ s⁻¹	C[S+](C)c1ccc(CS(=O)(=O)Oc2ccc([N+](=O)[O-])cc2)cc1
2.45 M⁻¹ s⁻¹	C[N+](C)(C)Cc1ccc(S(=O)(=O)Oc2ccc([N+](=O)[O-])cc2)cc1
0 M⁻¹ s⁻¹	O=[N+]([O-])c1ccc(OS(=O)(=O)Cc2ccc(-[n+]3ccccc3)cc2)cc1
0 M⁻¹ s⁻¹	C[S+](C)c1cccc(CS(=O)(=O)Oc2ccc([N+](=O)[O-])cc2)c1

Target: T1, Plasminogen (Homo sapiens, UniProt P00747)
T1 sequence (P00747 97-580 limits assumed): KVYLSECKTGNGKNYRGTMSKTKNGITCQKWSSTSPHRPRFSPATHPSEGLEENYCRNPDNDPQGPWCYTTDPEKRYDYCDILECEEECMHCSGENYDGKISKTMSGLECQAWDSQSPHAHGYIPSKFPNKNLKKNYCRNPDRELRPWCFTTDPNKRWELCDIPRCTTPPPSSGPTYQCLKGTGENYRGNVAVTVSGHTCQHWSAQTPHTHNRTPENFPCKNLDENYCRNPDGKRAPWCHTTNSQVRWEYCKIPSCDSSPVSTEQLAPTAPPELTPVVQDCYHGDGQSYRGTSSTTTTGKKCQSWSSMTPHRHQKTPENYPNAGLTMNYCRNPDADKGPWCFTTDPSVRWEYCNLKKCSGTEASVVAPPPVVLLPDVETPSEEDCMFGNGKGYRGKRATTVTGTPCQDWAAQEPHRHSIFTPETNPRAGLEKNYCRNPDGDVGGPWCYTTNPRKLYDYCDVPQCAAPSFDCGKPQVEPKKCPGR
T1 sequence (P00747 581-810 limits assumed): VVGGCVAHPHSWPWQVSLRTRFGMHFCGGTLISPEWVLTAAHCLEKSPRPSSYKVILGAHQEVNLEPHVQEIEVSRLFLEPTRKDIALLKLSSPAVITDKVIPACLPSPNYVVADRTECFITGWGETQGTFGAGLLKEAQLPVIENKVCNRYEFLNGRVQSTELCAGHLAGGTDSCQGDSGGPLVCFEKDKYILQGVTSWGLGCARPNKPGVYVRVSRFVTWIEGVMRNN
Assay: Inhibition of 4.8 X 10^-7 M human plasmin using Z-Lys-nitrophenyl ester as substrate assessed as second-order rate inactivation constant incubated up to 1 hr at pH 7.4
Conditions: not given
Summary of the method: as §2

Compound	Kinact
O=[N+]([O-])c1ccc(OS(=O)(=O)Cc2cccc(-[n+]3ccccc3)c2)cc1	0 M⁻¹ s⁻¹
N=C(N)SCc1ccc(S(=O)(=O)Oc2ccc([N+](=O)[O-])cc2)cc1	2.08 M⁻¹ s⁻¹
O=[N+]([O-])c1ccc(OS(=O)(=O)c2ccc(C[n+]3ccccc3)cc2)cc1	0 M⁻¹ s⁻¹
N=C(N)SCc1ccc(CS(=O)(=O)Oc2cccc([N+](=O)[O-])c2)cc1	0 M⁻¹ s⁻¹
CNC(=N)SCc1ccc(S(=O)(=O)Oc2ccc([N+](=O)[O-])cc2)cc1	0 M⁻¹ s⁻¹

The remaining lines, values ahead:

Kinact	Compound
0.117 M⁻¹ s⁻¹	N=C(N)SCc1ccc(CS(=O)(=O)Oc2ccc([N+](=O)[O-])cc2)cc1
0 M⁻¹ s⁻¹	C[S+](C)Cc1ccc(S(=O)(=O)Oc2ccc([N+](=O)[O-])cc2)cc1
0 M⁻¹ s⁻¹	C[S+](C)c1ccc(CS(=O)(=O)Oc2ccc([N+](=O)[O-])cc2)cc1
0.833 M⁻¹ s⁻¹	C[N+](C)(C)Cc1ccc(S(=O)(=O)Oc2ccc([N+](=O)[O-])cc2)cc1
0 M⁻¹ s⁻¹	O=[N+]([O-])c1ccc(OS(=O)(=O)Cc2ccc(-[n+]3ccccc3)cc2)cc1
0 M⁻¹ s⁻¹	C[S+](C)c1cccc(CS(=O)(=O)Oc2ccc([N+](=O)[O-])cc2)c1

Target: T2, Plasma kallikrein (Homo sapiens, UniProt P03952)
T2 sequence (P03952 20-390 limits assumed): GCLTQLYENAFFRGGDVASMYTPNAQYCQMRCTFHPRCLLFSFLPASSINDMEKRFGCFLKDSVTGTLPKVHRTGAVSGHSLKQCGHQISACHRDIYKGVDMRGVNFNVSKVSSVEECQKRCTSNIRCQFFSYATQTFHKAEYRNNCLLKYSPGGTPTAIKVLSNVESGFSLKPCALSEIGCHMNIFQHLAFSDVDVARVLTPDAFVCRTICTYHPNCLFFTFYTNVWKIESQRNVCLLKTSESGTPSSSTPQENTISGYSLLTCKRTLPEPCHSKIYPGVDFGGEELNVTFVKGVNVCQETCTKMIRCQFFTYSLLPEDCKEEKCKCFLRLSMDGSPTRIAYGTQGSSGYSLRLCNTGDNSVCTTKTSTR
T2 sequence (P03952 391-638 limits assumed): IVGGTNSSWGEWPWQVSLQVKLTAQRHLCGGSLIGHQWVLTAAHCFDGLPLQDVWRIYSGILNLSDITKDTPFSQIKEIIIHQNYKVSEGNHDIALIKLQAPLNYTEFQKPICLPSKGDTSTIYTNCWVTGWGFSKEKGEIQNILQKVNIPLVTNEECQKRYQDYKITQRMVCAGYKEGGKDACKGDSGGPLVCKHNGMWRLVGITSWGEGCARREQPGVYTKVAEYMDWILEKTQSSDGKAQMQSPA
Assay: Inhibition of 2 X 10^-7 M human plasma kallikrein using Z-Lys-nitrophenyl ester as substrate assessed as half time required for enzyme inactivation at 5X10'-6 M at pH 7.4
Conditions: in the assay text read “5.4X10'-4 M” for “5X10'-6 M”
Summary of the method: as §2

T1/2	Compound
> 120 min	N=C(N)SCc1ccc(S(=O)(=O)Oc2ccc([N+](=O)[O-])cc2)cc1

Target: T2, Plasma kallikrein
Assay: Inhibition of 2 X 10^-7 M human plasma kallikrein using Z-Lys-nitrophenyl ester as substrate assessed as second-order rate inactivation constant incubated up to 1 hr at pH 7.4
Conditions: not given
Summary of the method: as §2

Compound	Kinact
O=[N+]([O-])c1ccc(OS(=O)(=O)Cc2cccc(-[n+]3ccccc3)c2)cc1	0 M⁻¹ s⁻¹
N=C(N)SCc1ccc(S(=O)(=O)Oc2ccc([N+](=O)[O-])cc2)cc1	0.183 M⁻¹ s⁻¹
N=C(N)SCc1ccc(CS(=O)(=O)Oc2cccc([N+](=O)[O-])c2)cc1	0 M⁻¹ s⁻¹
CNC(=N)SCc1ccc(S(=O)(=O)Oc2ccc([N+](=O)[O-])cc2)cc1	0 M⁻¹ s⁻¹

Results, then the compound that gave them:

Kinact	Compound
0 M⁻¹ s⁻¹	C[S+](C)Cc1ccc(S(=O)(=O)Oc2ccc([N+](=O)[O-])cc2)cc1
0 M⁻¹ s⁻¹	C[S+](C)c1ccc(CS(=O)(=O)Oc2ccc([N+](=O)[O-])cc2)cc1
0 M⁻¹ s⁻¹	C[N+](C)(C)Cc1ccc(S(=O)(=O)Oc2ccc([N+](=O)[O-])cc2)cc1
0 M⁻¹ s⁻¹	O=[N+]([O-])c1ccc(OS(=O)(=O)Cc2ccc(-[n+]3ccccc3)cc2)cc1
0 M⁻¹ s⁻¹	C[S+](C)c1cccc(CS(=O)(=O)Oc2ccc([N+](=O)[O-])cc2)c1

Target: T2, Plasma kallikrein
Assay: Competitive inhibition of 2 X 10^-7 M human plasma kallikrein using Z-Lys-nitrophenyl ester as substrate incubated up to 1 hr at pH 6
Conditions: not given
Summary of the method: as §1

pKi	Compound
3.49	N=C(N)SCc1ccc(CS(=O)(=O)Oc2ccc([N+](=O)[O-])cc2)cc1

Target: Prothrombin (Bos taurus) (UniProt P00735)
Assay: Inhibition of 16 X 10^-7 M bovine thrombin using Z-Lys-nitrophenyl ester as substrate assessed as half time required for enzyme inactivation at 5X10'-5 M at pH 7.4
Conditions: not given
Summary of the method: as §2

T1/2	Compound
22 min	N=C(N)SCc1ccc(S(=O)(=O)Oc2ccc([N+](=O)[O-])cc2)cc1

Species: Bos taurus
Assay: Inhibition of 6.4 X 10^-7 M bovine trypsin using Z-Lys-nitrophenyl ester as substrate assessed as second-order rate inactivation constant incubated up to 1 hr at pH 7.4
Conditions: not given
Summary of the method: as §2

Compound	Kinact
O=[N+]([O-])c1ccc(OS(=O)(=O)Cc2cccc(-[n+]3ccccc3)c2)cc1	0 M⁻¹ s⁻¹
O=[N+]([O-])c1ccc(OS(=O)(=O)c2ccc(C[n+]3ccccc3)cc2)cc1	0 M⁻¹ s⁻¹
N=C(N)SCc1ccc(CS(=O)(=O)Oc2cccc([N+](=O)[O-])c2)cc1	7.17 M⁻¹ s⁻¹
CNC(=N)SCc1ccc(S(=O)(=O)Oc2ccc([N+](=O)[O-])cc2)cc1	0 M⁻¹ s⁻¹

Other lines, results leading:

Kinact	Compound
25 M⁻¹ s⁻¹	N=C(N)SCc1ccc(CS(=O)(=O)Oc2ccc([N+](=O)[O-])cc2)cc1
0 M⁻¹ s⁻¹	C[S+](C)Cc1ccc(S(=O)(=O)Oc2ccc([N+](=O)[O-])cc2)cc1
0 M⁻¹ s⁻¹	C[S+](C)c1ccc(CS(=O)(=O)Oc2ccc([N+](=O)[O-])cc2)cc1
0 M⁻¹ s⁻¹	O=[N+]([O-])c1ccc(OS(=O)(=O)Cc2ccc(-[n+]3ccccc3)cc2)cc1
0 M⁻¹ s⁻¹	C[S+](C)c1cccc(CS(=O)(=O)Oc2ccc([N+](=O)[O-])cc2)c1

Target: T1, Plasminogen
Assay: Competitive inhibition of 4.8 X 10^-7 M human plasmin using Z-Lys-nitrophenyl ester as substrate incubated up to 1 hr at pH 6
Conditions: not given
Summary of the method: as §1

pKi	Compound
2.94	N=C(N)SCc1ccc(CS(=O)(=O)Oc2ccc([N+](=O)[O-])cc2)cc1
